KCNK9 block = human KCNK9 channel inhibition. Q9NPC2. HEK293 KCNK9, FluxOR thallium flux fluorescence; hits give low values. B-score at 10 µM. hit rate 1.2% among 310,000. AID 488922;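 active = ratio B-score over 3 SD below the library mean, with starting fluorescence within 5 SD of its mean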;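 note: negative B-score means less thallium flux so channel inhibition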
KCNQ1 inh = human KCNQ1 channel inhibition; P51787; CHO-K1 KCNQ1, FluxOR thallium flux fluorescence; hits give high values; hit rate 1.3% among 310,000; B-score at 10 µM;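 active = compounds whose thallium flux B-score, printed positive for inhibition, exceeds three library SD while starting fluorescence stays within three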;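 note: channel opened by potassium depolarization with thallium stimulus after 20 min compound exposure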
Kir21 block = blocks the mouse Kir2.1 inward-rectifier potassium channel. P35561. HEK293-Kir2.1, FluxOR thallium flux fluorescence; hits give low values. B-score at 10 µM. hit rate 0.85% among 310,000;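 active = fluorescence ratio B-score at or below minus 3 SD of library scores, with starting-brightness B-score within 2 SD, cut at about -4.2 in these data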;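 note: channel flux triggered by added potassium and thallium sulfate stimulus; B-score of peak minus minimum fluorescence over baseline after thallium stimulus; more negative B-score means stronger Kir2.1 block with less thallium influx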
Target sequence (P35561 whole entry, looked up): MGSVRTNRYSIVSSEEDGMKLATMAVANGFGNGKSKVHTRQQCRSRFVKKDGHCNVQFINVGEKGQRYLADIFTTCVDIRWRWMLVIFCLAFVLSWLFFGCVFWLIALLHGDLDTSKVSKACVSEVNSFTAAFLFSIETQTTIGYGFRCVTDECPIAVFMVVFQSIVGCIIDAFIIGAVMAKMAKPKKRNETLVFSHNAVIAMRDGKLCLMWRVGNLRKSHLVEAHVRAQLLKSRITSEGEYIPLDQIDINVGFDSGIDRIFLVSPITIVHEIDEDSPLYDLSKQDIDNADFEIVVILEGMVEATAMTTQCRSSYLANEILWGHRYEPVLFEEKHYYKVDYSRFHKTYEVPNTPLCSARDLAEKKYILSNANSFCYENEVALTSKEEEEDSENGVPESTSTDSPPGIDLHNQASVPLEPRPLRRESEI
KCNQ1 pot = potentiators or activators of human KCNQ1 potassium channel; P51787; CHO-K1 KCNQ1, thallium flux FluxOR fluorescence; hits give high values; B-score at 10 µM; hit rate 0.35% among 310,000; AID 2648;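 active = fluorescence ratio B-score, a plate-corrected score, at least three library SD, with initial intensity B-score within 5 SD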
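Doses: Single concentration per compound, DMSO matched to controls | Test system: KCNQ1-transfected CHO-K1 cells | Timing: 90 min dye loading and 20 min compound exposure, both at room temperature | Measured by: Kinetic FluxOR thallium fluorescence, 10-s 1-Hz baseline, 110-s post-stimulus read | Medium: Assay buffer with matched DMSO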
KCNK3 inh = human KCNK3 channel inhibition, primary screen | CHO-KCNK3 thallium flux, FluxOR fluorescence; hits give low values | B-score at 10 µM | hit rate 0.84% among 340,000 | AID 602410;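 active = B-score under library mean minus 4 SD, starting fluorescence ratio at most library mean plus 5 SD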;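 note: more negative B-score means stronger inhibition of thallium flux through KCNK3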
hERG protect = hERG (human) protection from proarrhythmic block; Q12809; CHO-hERG, FluxOR thallium flux, dofetilide IC70 present; activation (rescue from dofetilide block), less the hit threshold, % at 10 µM; hit rate 0.51% among 310,000;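 active = activation above the mean of controls blocked by dofetilide plus 5 SD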;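 note: thallium influx through hERG after potassium depolarization seen as dye fluorescence rise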
KCNQ1 block val = confirmation of human KCNQ1 potassium channel inhibitors | hit rate 93% among 1,600 | inhibition, % at 10 µM | KCNQ1 cell line, FluxOR thallium flux fluorescence | shares compounds with KCNQ1 inh | AID 588353;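 active = primary screen active, with duplicate mean exceeding buffer control mean plus 3 SD of buffer wells, cut at about 28% in these data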;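 note: 0% = buffer control ratio and 100% = XE991 inhibitor control ratio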
CHO KCNQ1 ctr = activity in parental CHO cells lacking KCNQ1 | shares compounds with KCNQ1 inh | parental CHO-K1, FluxOR thallium flux fluorescence ratio; hits give low values; zero means no signal rise above baseline | fluorescence ratio (Tl flux) at 10 µM | hit rate 21% among 1,600 | AID 588366;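 active = mean of duplicate thallium-flux fluorescence ratios in parental host cells more than 5 SD below the buffer control mean, cut at about 0.38 in these data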;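 note: ratio is peak minus minimum fluorescence divided by baseline fluorescence; actives read low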
KCNQ1 ephys val = confirmation of human KCNQ1 potassium channel inhibitors by electrophysiology; AID 624120; calls only at 10 µM; shares compounds with KCNQ1 inh; KCNQ1-CHO cells, automated patch clamp current; hit rate 20% among 490;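 active = KCNQ1 current drop exceeding 3 SD of negative control wells, seen in both duplicate runs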;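 note: steady state current during a 2 s step from -80 to +40 mV; negative values mean current inhibition and positive values mean potentiation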
KCNQ2 inh = KCNQ1 inhibitor that also blocks rat KCNQ2 channel; shares compounds with KCNQ1 inh; KCNQ2 cells, FluxOR thallium flux fluorescence; inhibition, % at 10 µM; hit rate 71% among 1,600; AID 651746;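 active = mean percent inhibition of the KCNQ2 thallium signal more than 5 SD above the buffer-only control wells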;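 note: KCNQ2 expressed in CHO cells; 0% = buffer control wells and 100% = XE-991 inhibitor control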
KCNQ1-KCNE1 inh = human KCNQ1/KCNE1 inhibition in KCNQ1 specificity screen | shares compounds with KCNQ1 inh | KCNQ1/KCNE1 cells, FluxOR thallium flux fluorescence | inhibition, % at 10 µM | hit rate 77% among 1,600;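 active = mean percent inhibition of duplicate wells above the buffer-only control mean plus 3 SD of those controls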;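 note: 0% = buffer only wells and 100% = XE-991 inhibitor control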
* hit, by the source's call; i = inactive; x = no result shown; + = active, no number. In the library only some 3.7% were active in any assay of this set; here they are far more common.

SMILES	KCNK9 block	KCNQ1 inh	Kir21 block	KCNQ1 pot	KCNK3 inh	hERG protect	KCNQ1 block val	CHO KCNQ1 ctr	KCNQ2 inh	KCNQ1-KCNE1 inh	others
Cc1cccc(C)c1NC(=S)NCCSc1ccc(Cl)cc1	i	6*	-2.09	i	i	-15.2	89.5*	0.431	110.0%*	95.5%*	KCNQ1 ephys val=i
CCCCCn1cnc2sc(-c3ccccc3)cc2c1=O	i	i	-0.12	i	i	-7.9	x	x	x	x
COC(=O)C(Cc1ccc(O)cc1)NC(=O)C12CC3CC(CC(C3)C1)C2 (centres undefined)	i	14*	1.07	i	i	-15.9	43.5*	0.459	i	i
CCCc1ccc(C(C)NC(=S)NC2CCCCC2)cc1 (centres undefined)	i	6*	-0.35	i	i	-3.1	46.0*	0.733	i	i
CS(=O)(=O)c1ccc2nc(NC(=O)c3ccc(S(=O)(=O)NCC4CCCO4)cc3)sc2c1 (centres undefined)	i	i	2.4	i	i	-10.6	x	x	x	x
Cc1csc2c(N3CCN(C(=O)Nc4ccc(Cl)c(Cl)c4)CC3)ncnc12	i	11*	3.16	i	i	-7.0	159.5*	0.36*	90.0%*	+
COc1ccc(S(=O)(=O)N2CCC(C(=O)NCCC(=O)NC3CC3)CC2)cc1	i	i	0.58	i	i	-7.0	x	x	x	x
COc1cc(C)c(NC(=O)C(=S)N2CCCC2)cc1C	i	i	0.03	i	i	-16.1	x	x	x	x
CN(C)c1ccc(N=Cc2ccco2)cc1	x	x	x	x	i	x	x	x	x	x
COc1ccc(N=c2cc(-c3ccc(OC)cc3)oc3ccccc23)cc1	i	12*	-3.8	i	i	-11.2	147.0*	0.364*	i	+
CCOC(=O)c1cc(C#N)c(Oc2ccc(F)cc2)nc1-c1ccccc1	i	9*	-0.01	i	i	-11.5	70.5*	0.38*	76.3%*	104.5%*
CC(C)(C)C(=O)Cn1c(=N)n(Cc2ccccc2)c2ccccc21	i	7*	-0.19	i	i	-16.4	86.0*	0.386	113.7%*	90.0%*
S=C(NCCc1cccc(Cl)c1)NCc1ccccc1	i	8*	-3.82	i	i	-6.9	66.0*	0.475	i	55.5%*
Cc1cccc(NC(=O)c2cc(-c3ccc(C)s3)nc3ccccc23)n1	-7.25*	6*	0.18	i	i	-11.0	92.5*	0.432	97.7%*	149.0%*	KCNQ1 ephys val=i
O=C(CC1C(=O)NCCN1Cc1ccc(F)cc1)NCCCn1cccn1 (centres undefined)	i	i	-0.63	i	i	-6.0	x	x	x	x
Cc1nnsc1C(=O)N/N=C/c1ccc(OC(F)(F)F)cc1	i	i	-1.86	i	i	-6.4	x	x	x	x
Cc1cccc(Cn2c(C(C)(C)C)cc3cccnc32)c1	i	8*	-5.12*	i	i	-9.9	64.0*	0.45	67.0%*	i
CCN1/C(=C/c2ccc3ccccc3[n+]2CCCS(=O)(=O)[O-])C=Cc2cc(C)ccc21	i	i	-0.06	i	i	-5.8	x	x	x	x
COc1ccc(N(CC(=O)NCCc2cccc(C)c2)S(=O)(=O)c2c(C)noc2C)cc1	i	i	0.48	i	i	-7.9	x	x	x	x
Cc1cc(C)nc(/N=C(\N)Nc2ccc(OCCC(C)C)cc2)n1	i	i	-3.23	i	i	-11.5	x	x	x	x
O=C(CCSc1ccc(Cl)cc1)NC12CC3CC(CC(C3)C1)C2	i	i	-0.01	i	i	-11.3	x	x	x	x
Cc1ccccc1C(=O)N1CCC(C(=O)Nc2ccc(F)cc2)CC1	i	i	-1.06	i	i	-16.5	x	x	x	x
c1ccc2c(c1)OCCOCCOCCOCCOCCOc1ccccc1OCCOCCOCCO2	i	8*	-7.66	i	i	-23.4	80.0*	0.496	64.3%*	60.5%*
Cc1ccccc1OCCCCc1c(C)n[nH]c1C	i	7*	-1.94	i	i	-11.7	109.0*	0.439	97.0%*	80.5%*	KCNQ1 ephys val=i
C=CCOC(=O)C1=C(C)NC(C)=C(C(=O)OCC=C)C1/C=C/c1ccccc1	i	12*	0.6	i	-10.6*	-19.6	135.0*	0.387	101.0%*	126.5%*	KCNQ1 ephys val=i
SMILES	KCNK9 block	KCNQ1 inh	Kir21 block	KCNQ1 pot	KCNK3 inh	hERG protect	KCNQ1 block val	CHO KCNQ1 ctr	KCNQ2 inh	KCNQ1-KCNE1 inh	others
COc1ccccc1-c1c(C)nn2c(N3CCCCCC3)cc(C)nc12	i	8*	0	i	i	-16.2	0.0	0.491	84.7%*	i
C=CCc1cccc(/C=N/NC(=O)c2ccc3nc[nH]c3c2)c1O	i	i	2.01	i	i	-12.7	x	x	x	x
Clc1cccc(-c2cc3nc4c(c(N5CCOCC5)n3n2)CCCC4)c1	i	6*	-0.1	i	-9.11*	-5.2	101.0*	0.479	77.7%*	117.0%*
Cc1cc(C)c2c3c(c(-c4ccccc4)n2n1)c(=O)n(C)c(=O)n3C	x	x	x	x	i	x	x	x	x	x
CC12CCC(=O)N1C(C(=O)Nc1cc(C(F)(F)F)ccc1N1CCCCC1)CS2 (centres undefined)	i	7*	-0.29	i	i	-18.8	46.5*	0.412	103.0%*	47.5%*
Cc1csc2c(N3CCN(C(=S)Nc4ccc(C(F)(F)F)cc4)CC3)ncnc12	i	12*	0.2	i	i	-8.8	82.5*	0.539	i	178.0%*
O=C(Nc1ccc(N2CCCCC2)c(Cl)c1)c1ccc2c(c1)OCCO2	i	9*	-0.56	i	i	-7.3	86.5*	0.464	98.0%*	120.5%*
CN(c1cccc(NC(=O)Nc2cccc(Cl)c2)c1)S(C)(=O)=O	i	16*	-0.5	i	i	-16.6	93.0*	0.466	122.7%*	82.5%*
NC(=O)CCn1c2ccccc2c2ccccc21	i	i	2.62	i	i	-9.1	x	x	x	x
N#Cc1c(Cl)nsc1NCCN1CCOCC1	i	i	-0.46	i	i	-2.3	x	x	x	x
